ChEMBL document CHEMBL2439968, “Spectroscopic identification and anti-biofilm properties of polar metabolites from the medicinal plant Helichrysum italicum against Pseudomonas aeruginosa” (2013)
Activity calls are given as the source filed them. The rule behind the calls is not given here.

Assays:
[1] = test system: Pseudomonas aeruginosa; assay: Antimicrobial activity against Pseudomonas aeruginosa PaM02 assessed as growth inhibition at 0.008 umol/ml by microtitre plate reader analysis; type: functional
Method in brief: (§1)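 Clinical mucoid strain grown overnight in LB broth at 37 °C and diluted with saline to OD600 around 1, then 100-fold. Compound in LB was added to an equal volume of cells, giving a final 5.0 × 10^5 CFU/ml and 128 µg/ml compound. Negative control was LB plus the matching DMSO level, with sterility and no-compound wells. Growth was read as turbidity at 600 nm; tobramycin served as positive control.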

[2] = test system: Pseudomonas aeruginosa; assay: Antimicrobial activity against Pseudomonas aeruginosa PaM02 at > 128 ug/ml by microtitre plate reader analysis; type: functional, organism-based; method in brief: as §1
[3] = test system: Pseudomonas aeruginosa; assay: Antimicrobial activity against Pseudomonas aeruginosa PaM02 biofilm at 128 ug/ml after 24 hrs by crystal violet staining-based ELISA reader analysis; type: functional; settings: PaM02, 24 h
Method in brief: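 Preformed biofilm was grown from 100 µL of 1.0 × 10^7 CFU/ml inoculum for 24 h at 37 °C in polystyrene wells. Planktonic cells were removed and wells rinsed with PBS. Compound at 128 µg/ml final in LB was added for a further 24 h at 37 °C. Biofilm was stained with 1% crystal violet, destained with 95% ethanol and read at 570 nm. Reduction = [(Ac−At)/Ac] × 100 versus LB/DMSO controls.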

[4] = test system: Pseudomonas aeruginosa; assay: Inhibition of biofilm formation of Pseudomonas aeruginosa PaM02 at 128 ug/ml after 24 hrs by crystal violet staining-based ELISA reader analysis; type: functional; settings: PaM02, 24 h
Method in brief: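 Prevention assay: compound at 128 µg/ml final in LB was incubated in polystyrene wells overnight at 4 °C, aspirated, and wells washed with PBS. Wells were seeded with 100 µL of 1.0 × 10^7 CFU/ml inoculum and incubated 24 h at 37 °C. Biofilm was stained with 1% crystal violet, destained with 95% ethanol and read at 570 nm. Inhibition = [(Ac−At)/Ac] × 100 versus LB-preincubated controls.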

[5] = test system: Pseudomonas aeruginosa; assay: Antimicrobial activity against Pseudomonas aeruginosa PaM02 assessed as growth inhibition at 0.323 umol/ml by microtitre plate reader analysis; type: functional; method in brief: as §1
[6] = test system: Pseudomonas aeruginosa; assay: Bactericidal activity against Pseudomonas aeruginosa PaM02 at 128 ug/ml after 24 hrs by time kill analysis (reference value: 2.322 log10 CFU/ml); type: functional
[7] = test system: Pseudomonas aeruginosa; assay: Bactericidal activity against Pseudomonas aeruginosa PaM02 at 128 ug/ml after 8 hrs by time kill analysis (reference value: 2.322 log10 CFU/ml); type: functional
[8] = test system: Pseudomonas aeruginosa; assay: Bactericidal activity against Pseudomonas aeruginosa PaM02 at 128 ug/ml after 16 hrs by time kill analysis (reference value: 2.322 log10 CFU/ml); type: functional
[9] = test system: Pseudomonas aeruginosa; assay: Bactericidal activity against Pseudomonas aeruginosa PaM02 at 128 ug/ml after 4 hrs by time kill analysis (reference value: 2.322 log10 CFU/ml); type: functional
[10] = test system: Pseudomonas aeruginosa; assay: Antimicrobial activity against Pseudomonas aeruginosa PaM02 assessed as growth inhibition at 0.245 umol/ml by microtitre plate reader analysis; type: functional; method in brief: as §1
[11] = test system: Pseudomonas aeruginosa; assay: Antimicrobial activity against Pseudomonas aeruginosa PaM02 assessed as growth inhibition at 0.315 umol/ml by microtitre plate reader analysis; type: functional; method in brief: as §1

NC[C@H]1O[C@H](O[C@H]2[C@H](O)[C@@H](O[C@H]3O[C@H](CO)[C@@H](O)[C@H](N)[C@H]3O)[C@H](N)C[C@@H]2N)[C@H](N)C[C@@H]1O [TOBRAMYCIN]
growth inhibition (GI) [1]: 100%

COc1cc2c(c(O[C@@H]3O[C@H](CO)[C@@H](O)[C@H](O)[C@H]3O)c1)C(=O)OC2
Activity [2]: inactive

COc1cc(=O)oc([C@H]2[C@H](c3ccc(O[C@@H]4O[C@H](CO)[C@@H](O)[C@H](O)[C@H]4O)cc3)[C@H](c3cc(OC)cc(=O)o3)[C@H]2c2ccc(O[C@@H]3O[C@H](CO)[C@@H](O)[C@H](O)[C@H]3O)cc2)c1
Activity [2]: inactive

O=C(/C=C/c1ccc(O)c(O)c1)O[C@@H]1C[C@](O)(C(=O)O)C[C@@H](OC(=O)/C=C/c2ccc(O)c(O)c2)[C@H]1O
Activity [2]: inactive

COc1cc2c(c(O[C@@H]3O[C@H](COC(=O)CC(=O)O)[C@@H](O)[C@H](O)[C@H]3O)c1)C(=O)OC2
Activity [2]: inactive | inhibition at 128 µg/mL [3]: 27%

O=C(/C=C/c1ccc(O)c(O)c1)O[C@@H]1C[C@](O)(C(=O)O)C[C@@H](O)[C@H]1O [CHLOROGENIC ACID]
Activity [2]: inactive | inhibition at 128 µg/mL [4]: 45%

C=C(CO[C@@H]1O[C@H](CO)[C@@H](O)[C@H](O)[C@H]1O)[C@@H]1Oc2ccc(C(C)=O)cc2[C@@H]1O
growth inhibition (GI) [5]: 17% | Activity [6]: 1.881 log10CFU/ml | Activity [7]: 1.974 log10CFU/ml | inhibition at 128 µg/mL [3]: 16% | Activity [8]: 1.927 log10CFU/ml | Activity [9]: 2.136 log10CFU/ml

COc1cc(/C=C/c2ccc(O[C@@H]3O[C@H](COC(=O)CC(C)(O)CC(=O)O)[C@@H](O)[C@H](O)[C@H]3O)cc2)oc(=O)c1 (some centres undefined)
Activity [2]: inactive

COc1cc([C@H]2Oc3c(OC)cc(CCCO)cc3[C@@H]2CO)ccc1O[C@@H]1O[C@H](CO)[C@@H](O)[C@H](O)[C@H]1O
Activity [6]: 1.765 log10CFU/ml | Activity [7]: 1.858 log10CFU/ml | growth inhibition (GI) [10]: 21% | Activity [8]: 1.811 log10CFU/ml | Activity [9]: 2.043 log10CFU/ml

O=C1OCc2cc(O)cc(O[C@@H]3O[C@H](CO)[C@@H](O)[C@H](O)[C@H]3O)c21
Activity [2]: inactive

COc1cc(/C=C/c2ccc(O[C@@H]3O[C@H](CO)[C@@H](O)[C@H](O)[C@H]3O)cc2)oc(=O)c1
Activity [6]: 1.045 log10CFU/ml | Activity [7]: 1.103 log10CFU/ml | growth inhibition (GI) [11]: 53% | Activity [8]: 1.055 log10CFU/ml | Activity [9]: 1.157 log10CFU/ml

C=C(CO)[C@@H]1Oc2ccc(C(C)=O)cc2[C@@H]1O[C@@H]1O[C@H](CO)[C@@H](O)[C@H](O)[C@H]1O
Activity [2]: inactive | inhibition at 128 µg/mL [3]: 9%

COc1cc(/C=C/c2ccc(O[C@@H]3O[C@H](COC(=O)CC(=O)O)[C@@H](O)[C@H](O)[C@H]3O)cc2)oc(=O)c1
Activity [2]: inactive
